Measured values taken from ChEMBL document CHEMBL1629563, “Pharmacokinetic and safety evaluation of BILR 355, a second-generation nonnucleoside reverse transcriptase inhibitor, in healthy volunteers” (Antimicrob Agents Chemother, 2008).

Key:
[1] = Apparent oral clearance in healthy human at 12.5 mg, po administered as single dose coadministered with 100 mg of ritonavir; assay type: ADME, organism-based; conditions: in vivo
Method in brief: (§1)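 Healthy male volunteers, fasted. Ritonavir 100 mg given 10 h before and again together with single oral BILR 355 in PEG solution. EDTA plasma sampled predose to 144 h. LC-MS/MS assay after protein precipitation. Noncompartmental analysis, AUC by linear up/log down trapezoidal rule; Vss = CL/F·(MRTp.o. − 1/Ka).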

[2] = Cmax in high fat fed healthy human at 50 mg, po administered as single dose coadministered with 100 mg of ritonavir by high-pressure liquid chromatography-tandem mass spectrometry/mass spectrometry method; assay type: ADME, organism-based; parameters: dose 50 mg, route oral; conditions: in vivo
Method in brief: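 Fed cohort: healthy males ate an FDA-recipe high-fat breakfast (about 150/250/500-600 cal from protein/carbohydrate/fat) 30 min before a 50 mg oral dose of BILR 355 in PEG solution. Ritonavir 100 mg was given 10 h before and with the dose. Plasma was sampled over 144 h and assayed by LC-MS/MS. Noncompartmental analysis gave Cmax and Vz/F. Vss/F = CL/F·(MRTp.o. − 1/Ka).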

[3] = Mean residence time in healthy human at 50 mg, po administered as single dose coadministered with 100 mg of ritonavir; assay type: ADME, organism-based; conditions: in vivo
[4] = Apparent oral clearance in healthy human at 62.5 mg, po administered as single dose coadministered with 100 mg of ritonavir; assay type: ADME, organism-based; conditions: in vivo; method in brief: as §1
[5] = Apparent oral clearance in healthy human at 5 mg, po administered as single dose; assay type: ADME, organism-based; conditions: in vivo
Method in brief: (§2)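 Healthy male volunteers, six active plus two placebo per dose group, single oral dose in PEG solution with 200 ml water after overnight fast; breakfast 60 to 90 min post-dose. EDTA plasma sampled predose to 144 h. Assayed by validated LC-MS/MS after protein precipitation. Noncompartmental analysis, AUC by linear up/log down trapezoidal rule; Vss = CL/F·(MRTp.o. − 1/Ka).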

[6] = Tmax in healthy human at 50 mg, po administered as single dose coadministered with 100 mg of ritonavir; assay type: ADME, organism-based; conditions: in vivo
[7] = AUC (0 to last) in healthy human at 5 mg, po administered as single dose; assay type: ADME, organism-based; parameters: dose 5 mg, time 0 - last, route oral; conditions: plasma; method in brief: as §2
Homo sapiens [8] = test: Toxicity in healthy human assessed as occurrence of fatigue at 12.5 mg, po administered as single dose relative to control; assay type: organism-based; conditions: in vivo
Homo sapiens [9] = test: Toxicity in healthy human assessed as occurrence of fatigue at 37.5 mg, po administered as single dose coadministered with 100 mg of ritonavir; assay type: organism-based; conditions: in vivo
Homo sapiens [10] = test: Toxicity in healthy human assessed as occurrence of herpes simplex at 50 mg, po administered as single dose relative to control; assay type: organism-based; conditions: in vivo
[11] = Renal clearance in healthy human at 12.5 mg, po administered as single dose by high-pressure liquid chromatography-tandem mass spectrometry/mass spectrometry method; assay type: ADME, organism-based, Kidney; conditions: in vivo, read-out: CL_renal (converted)
[12] = AUC (0 to last) in healthy human at 37.5 mg, po administered as single dose coadministered with 100 mg of ritonavir; assay type: ADME, organism-based; parameters: dose 37.5 mg, route oral, time 0 - last; conditions: plasma; method in brief: as §1
Homo sapiens [13] = test: Toxicity in healthy human assessed as occurrence of diarrhea at 12.5 mg, po administered as single dose coadministered with 100 mg of ritonavir; assay type: organism-based; conditions: in vivo
[14] = Tmax in healthy human at 25 mg, po administered as single dose coadministered with 100 mg of ritonavir; assay type: ADME, organism-based; conditions: in vivo
Homo sapiens [15] = test: Toxicity in healthy human assessed as occurrence of vomiting at 12.5 mg, po administered as single dose relative to control; assay type: organism-based; conditions: in vivo
Homo sapiens [16] = test: Toxicity in healthy human assessed as occurrence of frequent bowel movements at 50 mg, po administered as single dose relative to control; assay type: organism-based; conditions: in vivo
Homo sapiens [17] = test: Toxicity in healthy human assessed as occurrence of herpes simplex at 75 mg, po administered as single dose relative to control; assay type: organism-based; conditions: in vivo
[18] = AUC (0 to last) in healthy human at 5 mg, po administered as single dose coadministered with 100 mg of ritonavir; assay type: ADME, organism-based; parameters: dose 5 mg, time 0 - last, route oral; conditions: plasma; method in brief: as §1
[19] = Drug excretion in healthy human urine assessed as unchanged drug at 50 mg, po administered as single dose coadministered with 100 mg of ritonavir by high-pressure liquid chromatography-tandem mass spectrometry/mass spectrometry method; assay type: ADME, organism-based; conditions: read-out: Drug uptake
Method in brief: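 Ritonavir 100 mg was given 10 h before and with one oral dose of BILR 355 in PEG solution. Urine was collected by weight as predose blank, then 0-6, 6-24 and 24-72 h, stored at −20°C and assayed by LC-MS/MS. fe = unchanged drug excreted (Ae) as a percentage of dose. Line 50: high-fat breakfast 30 min before dosing.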

Homo sapiens [20] = test: Ratio of half life in human at 12.5 mg, po in presence of 100 mg of ritonavir to half life in human at 12.5 mg, po; assay type: ADME, organism-based; conditions: in vivo
Homo sapiens [21] = test: Toxicity in healthy human assessed as occurrence of migraine at 50 mg, po administered as single dose relative to control; assay type: organism-based; conditions: in vivo
[22] = AUC (0 to infinity) in healthy human at 87.5 mg, po administered as single dose coadministered with 100 mg of ritonavir; assay type: ADME, organism-based; parameters: dose 87.5 mg, time infinity, route oral; conditions: plasma; method in brief: as §1
[23] = Cmax in healthy human at 50 mg, po administered as single dose coadministered with 100 mg of ritonavir by high-pressure liquid chromatography-tandem mass spectrometry/mass spectrometry method; assay type: ADME, organism-based; parameters: dose 50 mg, route oral; conditions: in vivo
Method in brief: (§3)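 Healthy male volunteers, fasted overnight, got one oral dose of BILR 355 in PEG solution with 200 ml water. Ritonavir 100 mg was given 10 h before and again with the dose. Plasma was sampled (EDTA) from predose to 144 h and assayed by validated LC-MS/MS. Cmax and Vz/F came from noncompartmental analysis. Vss/F = CL/F·(MRTp.o. − 1/Ka), with Ka from compartmental modelling.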

Homo sapiens [24] = test: Toxicity in high fat fed healthy human assessed as occurrence of maculopapular rash at 50 mg, po administered as single dose coadministered with 100 mg of ritonavir; assay type: organism-based; conditions: in vivo
[25] = Apparent volume of distribution at steady state in healthy human at 5 mg, po administered as single dose; assay type: ADME, organism-based; conditions: in vivo, read-out: Vss/F
Method in brief: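 Single fasting oral dose of BILR 355 in PEG solution with 200 ml tap water, given to healthy males. Standard breakfast came 60-90 min after the dose. EDTA plasma was sampled predose to 144 h, stored below −18°C and assayed by LC-MS/MS after protein precipitation. Noncompartmental analysis gave Vz/F. Vss/F = CL/F·(MRTp.o. − 1/Ka), with Ka from compartmental modelling.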

[26] = Apparent volume of distribution at steady state in healthy human at 62.5 mg, po administered as single dose coadministered with 100 mg of ritonavir; assay type: ADME, organism-based; conditions: in vivo, read-out: Vss/F; method in brief: as §3
[27] = Mean residence time in healthy human at 5 mg, po administered as single dose coadministered with 100 mg of ritonavir; assay type: ADME, organism-based; conditions: in vivo
[28] = AUC (0 to last) in healthy human at 100 mg, po administered as single dose; assay type: ADME, organism-based; parameters: dose 100 mg, time 0 - last, route oral; conditions: plasma; method in brief: as §2
Homo sapiens [29] = test: Toxicity in healthy human assessed as occurrence of frequent bowel movements at 75 mg, po administered as single dose relative to control; assay type: organism-based; conditions: in vivo
[30] = Half life in healthy human at 62.5 mg, po administered as single dose coadministered with 100 mg of ritonavir; assay type: ADME, organism-based; conditions: in vivo
Homo sapiens [31] = test: Toxicity in healthy human assessed as occurrence of neurological eyelid disorder at 1 mg, po administered as single dose relative to control; assay type: organism-based; conditions: in vivo

CCN1c2ncc(CCOc3cc[n+]([O-])c4ccccc34)cc2C(=O)N(C)c2cccnc21 [BILR 355]
CL/F [1]: 112 mL/min | Cmax [2]: 430 ng/mL | MRT [3]: 16.7 h | CL/F [4]: 141 mL/min | CL/F [5]: 2480 mL/min | Tmax [6]: 0.958 h | AUC(0-t) [7]: 13.6 ng·h/mL | Activity (Homo sapiens [8]): 20% | Activity (Homo sapiens [9]): 0% | Activity (Homo sapiens [10]): 0% | CL renal [11]: 6.85 mL/min | AUC(0-t) [12]: 5800 ng·h/mL | Activity (Homo sapiens [13]): 0% | Tmax [14]: 1.75 h | Activity (Homo sapiens [15]): 0% | Activity (Homo sapiens [16]): 0% | Activity (Homo sapiens [17]): 0% | AUC(0-t) [18]: 615 ng·h/mL | dose excreted [19]: 3.58% | Ratio (Homo sapiens [20]): 3.9 | Activity (Homo sapiens [21]): 0% | AUC(0-inf) [22]: 11800 ng·h/mL | Cmax [23]: 468 ng/mL | Activity (Homo sapiens [24]): 0% | Vd/F [25]: 1020 L | Vd/F [26]: 113 L | MRT [27]: 24.8 h | AUC(0-t) [28]: 1300 ng·h/mL | Activity (Homo sapiens [29]): 16.7% | half-life [30]: 9.73 h | Activity (Homo sapiens [31]): 0%
